# Experimental data taken from ChEMBL document CHEMBL1649429, “Novel plasmid-encoded ceftazidime-hydrolyzing CTX-M-53 extended-spectrum beta-lactamase from Salmonella enterica serotypes Westhampton and Senftenberg” (Antimicrob Agents Chemother, 2009).
# Where a chain is given by its changes, count along the chain named.
# B1: Beta-lactamase CTX-M-16 (Escherichia coli), Q939N4 (protein)
# chain: MVTKRVQRMMFAAAACIPLLLGSAPLYAQTSAVQQKLAALEKSSGGRLGVALIDTADNTQVLYRGDERFPMCSTSKVMAAAAVLKQSETQKQLLNQPVEIKPADLVNYNPIAEKHVNGTMTLAELSAAALQYSDNTAMNKLIAQLGGPGGVTAFARAIGDETFRLDRTEPTLNTAIPGDPRDTTTPRAMAQTLRQLTLGHALGETQRAQLVTWLKGNTTGAASIRAGLPTSWTAGDKTGSGGYGTTNDIAVIWPQGRAPLVLVTYFTQPQQNAESRRDVLASAARIIAEGL
# B2: Beta-lactamase CTX-M-27 (Escherichia coli), Q840M4 (protein)
# chain: B1 chain with A234V
# B3: Extended-spectrum beta-lactamase CTX-M-53 (Salmonella enterica subsp. enterica serovar Westhampton), Q2XPY6 (protein)
# chain: MVKKSLRQFTLMATATVTLLLGSVPLYAQTVDVQQKLAELEQQSGGRLGVALINTADNSQILYRADERFAMCSTSKVMAVAAVLKKSESEPNLLNQRVEIKKSDLVNYNPIAEKHVNGTMSLAELSAAALQYSDNVAMNKLIAHVGGPASVTAFARQLGDETFRLDRTEPTLNTAIPGDPRDTTSPRAMAQTLRNLTLGKALGDSQRAQLVTWMKGNTTGAASIQAGLPASWVVGDKTGSGGYGTTNDIAVIWPKDRAPLILVIYFTQPQPKAESRRDVLASAAKIVTDGL
# How the values were obtained:
# [1] = substrate: CC(C)(O/N=C(\C(=O)N[C@@H]1C(=O)N2C(C(=O)[O-])=C(C[n+]3ccccc3)CS[C@H]12)c1csc(N)n1)C(=O)O; conditions: Escherichia coli
# [2] = substrate: C[C@H]1[C@H](NC(=O)/C(=N\OC(C)(C)C(=O)O)c2csc(N)n2)C(=O)N1S(=O)(=O)O; conditions: Escherichia coli
# [3] = substrate: C[C@H]1[C@H](NC(=O)/C(=N\OC(C)(C)C(=O)O)c2csc(N)n2)C(=O)N1S(=O)(=O)O; conditions: Escherichia coli; remark: listed apart in the source
# [4] = substrate: CC(C)(O/N=C(\C(=O)N[C@@H]1C(=O)N2C(C(=O)[O-])=C(C[n+]3ccccc3)CS[C@H]12)c1csc(N)n1)C(=O)O; conditions: Escherichia coli; remark: listed apart in the source
# [5] = substrate: CC(C)(O/N=C(\C(=O)N[C@@H]1C(=O)N2C(C(=O)[O-])=C(C[n+]3ccccc3)CS[C@H]12)c1csc(N)n1)C(=O)O; assay: (§1) Ratio of Kcat/Km for Salmonella enterica serotype Westhampton beta-lactamase CTX-M-53; conditions: Salmonella enterica subsp. enterica serovar Westhampton
# Outline: (§2)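 CTX-M-53 was purified from E. coli DH5 carrying recombinant pCTX-M-53, grown in brain heart infusion with cefotaxime 2 µg/ml for 18 h at 37°C. Cells were sonicated in 20 mM MES-NaOH pH 6.0, and nucleic acids removed with spermine. The enzyme was purified by SP Sepharose ion exchange and Superose 12 gel filtration. Km and kcat were measured by computerized microacidimetry, three determinations each.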
# [6] = substrate: C[C@H]1[C@H](NC(=O)/C(=N\OC(C)(C)C(=O)O)c2csc(N)n2)C(=O)N1S(=O)(=O)O; assay: as §1; conditions: Salmonella enterica subsp. enterica serovar Westhampton
# Outline: as §2
# [7] = substrate: CO/N=C(\C(=O)N[C@@H]1C(=O)N2C(C(=O)O)=C(COC(N)=O)CS[C@H]12)c1ccco1; assay: as §1; conditions: Salmonella enterica subsp. enterica serovar Westhampton
# Outline: as §2
# [8] = substrate: CO/N=C(\C(=O)N[C@@H]1C(=O)N2C(C(=O)[O-])=C(C[n+]3cccc4c3CCC4)CS[C@H]12)c1csc(N)n1; assay: as §1; conditions: Salmonella enterica subsp. enterica serovar Westhampton
# Outline: as §2
# [9] = substrate: CO/N=C(\C(=O)N[C@@H]1C(=O)N2C(C(=O)O)=C(COC(C)=O)CS[C@H]12)c1csc(N)n1; assay: as §1; conditions: Salmonella enterica subsp. enterica serovar Westhampton
# Outline: as §2
# [10] = substrate: CC1(C)S[C@@H]2[C@H](NC(=O)[C@H](N)c3ccc(O)cc3)C(=O)N2[C@H]1C(=O)O; assay: as §1; conditions: Salmonella enterica subsp. enterica serovar Westhampton
# Outline: as §2
# [11] = substrate: CC(=O)OCC1=C(C(=O)O)N2C(=O)[C@@H](NC(=O)Cc3cccs3)[C@H]2SC1; assay: as §1; conditions: Salmonella enterica subsp. enterica serovar Westhampton
# Outline: as §2
# [12] = substrate: CC1(C)S[C@@H]2[C@H](NC(=O)Cc3ccccc3)C(=O)N2[C@H]1C(=O)O; assay: as §1; conditions: Salmonella enterica subsp. enterica serovar Westhampton
# Outline: as §2
# [13] = substrate: CCN1CCN(C(=O)N[C@@H](C(=O)N[C@@H]2C(=O)N3[C@@H]2SC(C)(C)[C@@H]3C(=O)O)c2ccccc2)C(=O)C1=O; assay: as §1; conditions: Salmonella enterica subsp. enterica serovar Westhampton
# Outline: as §2
# [14] = substrate: CC1(C)S[C@@H]2[C@H](NC(=O)[C@H](C(=O)O)c3ccsc3)C(=O)N2[C@H]1C(=O)O; assay: as §1; conditions: Salmonella enterica subsp. enterica serovar Westhampton
# Outline: as §2
# [15] = substrate: CC(C)(O/N=C(\C(=O)N[C@@H]1C(=O)N2C(C(=O)[O-])=C(C[n+]3ccccc3)CS[C@H]12)c1csc(N)n1)C(=O)O; assay: (§3) Activity of Salmonella enterica serotype Westhampton beta-lactamase CTX-M-53; conditions: Salmonella enterica subsp. enterica serovar Westhampton
# Outline: as §2
# [16] = substrate: C[C@H]1[C@H](NC(=O)/C(=N\OC(C)(C)C(=O)O)c2csc(N)n2)C(=O)N1S(=O)(=O)O; assay: as §3; conditions: Salmonella enterica subsp. enterica serovar Westhampton
# Outline: as §2
# [17] = substrate: CO/N=C(\C(=O)N[C@@H]1C(=O)N2C(C(=O)O)=C(COC(N)=O)CS[C@H]12)c1ccco1; assay: as §3; conditions: Salmonella enterica subsp. enterica serovar Westhampton
# Outline: as §2
# [18] = substrate: CO/N=C(\C(=O)N[C@@H]1C(=O)N2C(C(=O)[O-])=C(C[n+]3cccc4c3CCC4)CS[C@H]12)c1csc(N)n1; assay: as §3; conditions: Salmonella enterica subsp. enterica serovar Westhampton
# Outline: as §2
# [19] = substrate: CO/N=C(\C(=O)N[C@@H]1C(=O)N2C(C(=O)O)=C(COC(C)=O)CS[C@H]12)c1csc(N)n1; assay: as §3; conditions: Salmonella enterica subsp. enterica serovar Westhampton
# Outline: as §2
# [20] = substrate: CC1(C)S[C@@H]2[C@H](NC(=O)[C@H](N)c3ccc(O)cc3)C(=O)N2[C@H]1C(=O)O; assay: as §3; conditions: Salmonella enterica subsp. enterica serovar Westhampton
# Outline: as §2
# [21] = substrate: CC(=O)OCC1=C(C(=O)O)N2C(=O)[C@@H](NC(=O)Cc3cccs3)[C@H]2SC1; assay: as §3; conditions: Salmonella enterica subsp. enterica serovar Westhampton
# Outline: as §2
# [22] = substrate: CC1(C)S[C@@H]2[C@H](NC(=O)Cc3ccccc3)C(=O)N2[C@H]1C(=O)O; assay: as §3; conditions: Salmonella enterica subsp. enterica serovar Westhampton
# Outline: as §2
# [23] = substrate: CCN1CCN(C(=O)N[C@@H](C(=O)N[C@@H]2C(=O)N3[C@@H]2SC(C)(C)[C@@H]3C(=O)O)c2ccccc2)C(=O)C1=O; assay: as §3; conditions: Salmonella enterica subsp. enterica serovar Westhampton
# Outline: as §2
# [24] = substrate: CC1(C)S[C@@H]2[C@H](NC(=O)[C@H](C(=O)O)c3ccsc3)C(=O)N2[C@H]1C(=O)O; assay: as §3; conditions: Salmonella enterica subsp. enterica serovar Westhampton
# Outline: as §2
protein,measurement,setting,value
B1,kcat/Km,[1],0.04 s⁻¹
same,Km,[2],17 µM
B2,Km,[3],17 µM
same,kcat/Km,[4],0.01 s⁻¹
B3,kcat/Km,[5],100000 M⁻¹ s⁻¹
same,kcat/Km,[6],300000 M⁻¹ s⁻¹
same,kcat/Km,[7],3.6e+06 M⁻¹ s⁻¹
same,kcat/Km,[8],5.7e+06 M⁻¹ s⁻¹
same,kcat/Km,[9],3.2e+06 M⁻¹ s⁻¹
same,kcat/Km,[10],2.1e+06 M⁻¹ s⁻¹
same,kcat/Km,[11],1.64e+07 M⁻¹ s⁻¹
same,kcat/Km,[12],1.35e+07 M⁻¹ s⁻¹
same,kcat/Km,[13],7.5e+06 M⁻¹ s⁻¹
same,kcat/Km,[14],500000 M⁻¹ s⁻¹
same,Km,[15],174 µM
same,kcat,[15],14 s⁻¹
same,Km,[16],14 µM
same,kcat,[16],4 s⁻¹
same,Km,[17],80 µM
same,kcat,[17],292 s⁻¹
same,Km,[18],125 µM
same,kcat,[18],710 s⁻¹
same,Km,[19],180 µM
same,kcat,[19],585 s⁻¹
same,Km,[20],40 µM
same,kcat,[20],85 s⁻¹
same,Km,[21],122 µM
same,kcat,[21],2000 s⁻¹
same,Km,[22],10 µM
same,kcat,[22],135 s⁻¹
same,Km,[23],12 µM
same,kcat,[23],90 s⁻¹
same,Km,[24],18 µM
same,kcat,[24],10 s⁻¹
